# Legend:
# [1] = test system: Respiratory syncytial virus; experiment: Inhibition of RSV by MTT assay; assay type: functional, organism-based; settings: human respiratory syncytial virus
# How it was run: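 HeLaM epithelial-like cells infected with RSV with or without a range of compound concentrations; viability read by MTT after 1 week incubation. OD measured spectrophotometrically and pEC50 derived. Virus, cell and cytotoxicity controls on every plate, reference compounds in every test; runs failing control criteria rejected.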
# [2] = Cytotoxicity against human HeLaM cells by MTT assay; assay type: functional, M-HeLa
# [3] = Half life in Sprague-Dawley rat lung; assay type: ADME, organism-based
half-life [3],Compound,EC50 [1],pCC50 [2]
–,Cc1cc(C)cc(NCc2ccc3nc(NCC(O)CO)n(Cc4nc(C)ccc4O)c3c2)c1 (configuration not stated),31.6 nM,4.3
–,Cc1cc(C)cc(NCc2ccc3nc(NC4CCN(C)CC4)n(Cc4nc(C)ccc4O)c3c2)c1,2.51 nM,4.3
–,Cc1cccc(C(=O)Nc2ccc3nc(NC4CCN(C)CC4)n(Cc4nc(C)ccc4O)c3c2)c1,63.1 nM,4.3
–,Cc1ccc(O)c(Cn2c(NC3CCN(C)CC3)nc3ccc(CNc4ccccc4)cc32)n1,15.8 nM,4.5
–,Cc1cccc(NCc2ccc3nc(NC4CCN(C)CC4)n(Cc4nc(C)ccc4O)c3c2)c1,5.01 nM,4.7
–,Cc1ccc(O)c(Cn2c(NCCCN3CCOCC3)nc3ccc(CN(CCO)c4ccccc4)cc32)n1,3.16 nM,4.3
–,Cc1cc(C)cc(N(CCO)Cc2ccc3nc(NC4CCN(C)CC4)n(Cc4nc(C)ccc4O)c3c2)c1,0.398 nM,4.4
19.6 h,Cc1cc(C)cc(N(CCO)Cc2ccc3nc(NCCCN4CCOCC4)n(Cc4nc(C)ccc4O)c3c2)c1,0.501 nM,4.4
67.7 h,Cc1cccc(NCc2ccc3nc(NC4CCN(CCO)CC4)n(Cc4nc(C)ccc4O)c3c2)c1,1.58 nM,4.4
–,Cc1cccc(N(CCO)Cc2ccc3nc(NCCCN4CCOCC4)n(Cc4nc(C)ccc4O)c3c2)c1,0.501 nM,5
–,Cc1ccc(O)c(Cn2c(NCCCN3CCOCC3)nc3ccc(CNc4ccccc4CCCO)cc32)n1,0.251 nM,4.9
–,Cc1cccc(/C=C/c2ccc3nc(NC4CCN(C)CC4)n(Cc4nc(C)ccc4O)c3c2)c1,501 nM,5.6
–,Cc1cccc(CCc2ccc3nc(NC4CCN(CCN)CC4)n(Cc4nc(C)ccc4O)c3c2)c1,1 nM,4.9
–,Cc1ccc(O)c(Cn2c(NC3CCN(CC(N)C(C)C)CC3)nc3c(C)ccnc32)n1 (configuration not stated),0.1 nM,4.3
–,CCCCNc1nc2ccc(CNc3cc(C)cc(C)c3)cc2n1Cc1nc(C)ccc1O,> 100000 nM,5.1
